Laboratory results reported in ChEMBL document CHEMBL1143188, “5-Aryl-imidazolin-2-ones as a scaffold for potent antioxidant and memory-improving activity” (Bioorg Med Chem Lett, 2008).
Activity calls are given as the source filed them. The rule behind the calls is not given here.

Experiments:
Brain = assay: Inhibition of lipid peroxidation in Wistar rat brain homogenates by TBARS assay; type: functional, tissue-based
In short: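 Male Wistar rat brain homogenate autooxidized at 37 °C for 30 min with or without compound. Lipid peroxidation read by a modified thiobarbituric acid (TBARS) test; IC50 derived.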

[1] = DPPH radical scavenging activity at 100 uM relative to control; type: ADME
In short: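 DPPH 100 μM in ethanol; compound added in ethanol to a final 100 μM; optical density read; scavenging expressed as a percentage of the optical density of a control with excess vitamin C.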

Rattus norvegicus [2] = assay: Memory improving activity in po dosed rat passive avoidance model assessed as effect on cycloheximide-induced amnesia; type: functional; details: read-out: MED
In short: (§1)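 Passive avoidance: one day after training, compound (0.1–30 mg/kg) or vehicle given orally 30 min before a retention trial. Read-out was latency to move from the light to the dark room; minimum effective dose (MED) reported.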

Rattus norvegicus [3] = assay: Memory improving activity in rat passive avoidance model assessed as effect on cycloheximide-induced amnesia at 0.1 mg/kg, po; type: functional, organism-based; design: dose 0.1 mg/kg; in short: as §1
Rattus norvegicus [4] = assay: Toxicity in po dosed rat; type: organism-based; details: in vivo

Structure (SMILES) | IC50 (Brain) [µM] | also measured
CCCCOc1ccc(-c2c(C)[nH]c(=O)n2C2CCCCC2)cc1 | 13.9 | Activity [1]: 88%
CCCCCCCCCCCCCCCCCCOc1ccc(-c2c(C)[nH]c(=O)n2C)cc1 | > 100 | –
CCCCCCCCCCCCCCCCCCc1ccc(-c2c(C)[nH]c(=O)n2C)cc1 | > 100 | –
CCCCCCCCCCCCc1ccc(-c2c(C)[nH]c(=O)n2C)cc1 | 13 | –
CCCCc1ccc(-c2c(C)[nH]c(=O)n2-c2ccccc2)cc1 | 16.6 | –
CCCCCCCCCCCCCCc1ccc(-c2c(C)[nH]c(=O)n2C2CCCCC2)cc1 | > 100 | –
Cc1[nH]c(=O)n(C)c1-c1ccccc1 | > 100 | –
CCCCc1ccc(-c2c(C)[nH]c(=O)n2C(C)C)cc1 | 10.7 | Activity [1]: 78%
CCCCOc1ccc(-c2c(C)[nH]c(=O)n2C)cc1 | 5.1 | minimal effective dose (Rattus norvegicus [2]): 0.3 mg/kg
Cc1[nH]c(=O)n(C2CCCCC2)c1-c1ccc(OCc2ccccc2)cc1 | 8.3 | minimal effective dose (Rattus norvegicus [2]): 0.1 mg/kg
CCCCCCCCCCc1ccc(-c2c(C)[nH]c(=O)n2C)cc1 | 7.9 | minimal effective dose (Rattus norvegicus [2]): 0.3 mg/kg
CCCCCCc1ccc(-c2c(C)[nH]c(=O)n2C2CCCCC2)cc1 | 13.7 | –
Cc1[nH]c(=O)n(C2CCCCC2)c1-c1cccc(OC(C)C)c1 | 10.4 | –
CCCCCCCCCCCCCCCCCCc1ccc(-c2c(C)[nH]c(=O)n2C2CCCCC2)cc1 | > 100 | –
CCCCCCOc1ccc(-c2c(C)[nH]c(=O)n2C2CCCCC2)cc1 | 8.5 | Activity (Rattus norvegicus [3]): inactive
Cc1[nH]c(=O)n(C)c1-c1ccc(C2CCCCC2)cc1 | 10 | Activity (Rattus norvegicus [4]): > 1000 mg/kg; minimal effective dose (Rattus norvegicus [2]): 0.1 mg/kg
CCCCCOc1ccc(-c2c(C)[nH]c(=O)n2C)cc1 | 4.5 | Activity (Rattus norvegicus [3]): inactive
CCCCCCc1ccc(-c2c(C)[nH]c(=O)n2C)cc1 | 9 | minimal effective dose (Rattus norvegicus [2]): 0.3 mg/kg
COc1ccc(-c2c(C)[nH]c(=O)n2C2CCCCC2)cc1 | 20.4 | –
CCCCCc1ccc(-c2c(C)[nH]c(=O)n2C)cc1 | 5.9 | –
CCCCCCCCc1ccc(-c2c(C)[nH]c(=O)n2C)cc1 | 19.4 | –
CCCCCCCCCCCCc1ccc(-c2c(C)[nH]c(=O)n2C2CCCCC2)cc1 | > 100 | –

Structure (SMILES) | IC50 (Brain) [µM] | also measured
CCCCCCCCCCc1ccc(-c2c(C)[nH]c(=O)n2C2CCCCC2)cc1 | 27 | –
CCCCc1ccc(-c2c(C)[nH]c(=O)n2CCCC)cc1 | 12 | –
Cc1[nH]c(=O)n(C2CCCCC2)c1-c1ccc(CC(C)C)cc1 | 10.9 | –
Cc1[nH]c(=O)n(C)c1-c1ccc(Oc2ccccc2)cc1 | 8.1 | Activity (Rattus norvegicus [3]): inactive
CCCCc1ccc(-c2c(C)[nH]c(=O)n2C2CCCCC2)cc1 | 27.1 | –
CCCCCCCCOc1ccc(-c2c(C)[nH]c(=O)n2C)cc1 | 4 | minimal effective dose (Rattus norvegicus [2]): 30 mg/kg
Cc1[nH]c(=O)n(C)c1-c1ccc(C(C)(C)C)cc1 | 8.4 | –
Cc1[nH]c(=O)n(C)c1-c1ccc(OCCC(C)C)cc1 | 6.6 | Activity (Rattus norvegicus [3]): inactive
Cc1[nH]c(=O)n(C2CCCCC2)c1-c1ccccc1 | 47.6 | –
CCCCCCCc1ccc(-c2c(C)[nH]c(=O)n2C)cc1 | 8.4 | minimal effective dose (Rattus norvegicus [2]): 30 mg/kg
Cc1[nH]c(=O)n(C)c1-c1ccc(OCc2ccccc2)cc1 | 6.7 | Activity (Rattus norvegicus [3]): inactive
CCCCCCCCCCOc1ccc(-c2c(C)[nH]c(=O)n2C2CCCCC2)cc1 | 10.5 | minimal effective dose (Rattus norvegicus [2]): 0.1 mg/kg
CCCCCCCCc1ccc(-c2c(C)[nH]c(=O)n2C2CCCCC2)cc1 | 10.3 | –
Cc1[nH]c(=O)n(C2CCCCC2)c1-c1ccc(C2CCCCC2)cc1 | 28.9 | –
Cc1[nH]c(=O)n(C)c1-c1ccc(CC(C)C)cc1 | 7.8 | minimal effective dose (Rattus norvegicus [2]): 30 mg/kg
CCCCCCCOc1ccc(-c2c(C)[nH]c(=O)n2C)cc1 | 5.7 | Activity (Rattus norvegicus [3]): inactive
CCCCn1c(-c2ccccc2)c(C)[nH]c1=O | > 100 | –
Cc1[nH]c(=O)n(C2CCCCC2)c1-c1ccc(OCCC(C)C)cc1 | 7.2 | Activity (Rattus norvegicus [3]): inactive
CCCCCCCOc1ccc(-c2c(C)[nH]c(=O)n2C2CCCCC2)cc1 | 11.6 | –
CCCCCCCCCCCCOc1ccc(-c2c(C)[nH]c(=O)n2C2CCCCC2)cc1 | 52.4 | –
CCCCc1ccc(-c2c(C)[nH]c(=O)n2C)cc1 | 10.7 | Activity (Rattus norvegicus [4]): > 1000 mg/kg; Activity [1]: 98%; minimal effective dose (Rattus norvegicus [2]): 0.1 mg/kg
CCCCCCCc1ccc(-c2c(C)[nH]c(=O)n2C2CCCCC2)cc1 | 8.7 | –

Structure (SMILES) | IC50 (Brain) [µM] | also measured
CCCCCc1ccc(-c2c(C)[nH]c(=O)n2C2CCCCC2)cc1 | 10.6 | –
Cc1[nH]c(=O)n(C)c1-c1ccc(-c2ccccc2)cc1 | 6.3 | Activity (Rattus norvegicus [4]): > 1000 mg/kg; minimal effective dose (Rattus norvegicus [2]): 0.3 mg/kg
Cc1[nH]c(=O)n(C2CCCCC2)c1-c1ccccc1OC(C)C | 21.5 | –
CCCc1ccc(-c2c(C)[nH]c(=O)n2C2CCCCC2)cc1 | 13.9 | –
CCCCc1ccc(-c2c(CC)[nH]c(=O)n2C)cc1 | 13.9 | –
Cc1ccc(-c2c(C)[nH]c(=O)n2C)cc1 | 85.3 | –
Cc1[nH]c(=O)n(C2CCCCC2)c1-c1ccc(-c2ccccc2)cc1 | 10.9 | minimal effective dose (Rattus norvegicus [2]): 0.1 mg/kg
CCCc1ccc(-c2c(C)[nH]c(=O)n2C)cc1 | 21.5 | –
CCCCCCOc1ccc(-c2c(C)[nH]c(=O)n2C)cc1 | 7.3 | Activity (Rattus norvegicus [3]): inactive
CCCCCCCCCCCCCCCCCCOc1ccc(-c2c(C)[nH]c(=O)n2C2CCCCC2)cc1 | > 100 | –
CCCCCCCCOc1ccc(-c2c(C)[nH]c(=O)n2C2CCCCC2)cc1 | 8.5 | minimal effective dose (Rattus norvegicus [2]): 30 mg/kg
Cc1[nH]c(=O)n(C2CCCCC2)c1-c1ccc(Oc2ccccc2)cc1 | 7.9 | minimal effective dose (Rattus norvegicus [2]): 0.1 mg/kg
Cc1[nH]c(=O)n(C2CCCCC2)c1-c1ccc(OC(C)C)cc1 | 13 | –
Cc1[nH]c(=O)n(C)c1-c1ccc(OC(C)C)cc1 | 20.4 | –
CCCCCCCCCCOc1ccc(-c2c(C)[nH]c(=O)n2C)cc1 | 6.9 | minimal effective dose (Rattus norvegicus [2]): 0.1 mg/kg
CCCCCCCCCCCCCCc1ccc(-c2c(C)[nH]c(=O)n2C)cc1 | 43.8 | –
COc1ccc(-c2c(C)[nH]c(=O)n2C)cc1 | 147 | –
CCCCCCCCCCCCOc1ccc(-c2c(C)[nH]c(=O)n2C)cc1 | 9.7 | minimal effective dose (Rattus norvegicus [2]): 0.1 mg/kg
CCCCc1ccc(-c2c(C)[nH]c(=O)n2Cc2ccccc2)cc1 | 12.4 | Activity [1]: 59%
CCCCCOc1ccc(-c2c(C)[nH]c(=O)n2C2CCCCC2)cc1 | 9.1 | Activity (Rattus norvegicus [3]): inactive
